Test results reported in PubChem BioAssay AID2465 (Broad Institute, 2010).
“And” between values parts separate entries of the source, which are not always exact repeats. Identical values can stand only once. Screen size: about 24,000 compounds; fewer than 10 were called active. Cut-off read from the data, not from the text of the source: active = caspase activation above about 5.9%; inconclusive = no clear call, values can overlap the other calls; inactive = below about 2.2%. The list is a sample of the results.

experiment: A1 inhibitors via caspase activation, primary screen, cell-based, luminescence, HTS, two replicates (AID 2465); settings: MEF A1-2A-BIM cells, caspase-Glo luminescence, 3 h; active compounds read high; percent of clofoctol response, DMSO zero; concentration not given here
Procedure, shortened: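 System: mouse embryonic fibroblasts co-expressing A1 and BIM (A1-2A-BIM), primed for A1 dependence; amount: 2500 cells/well; doses: 50 nL pinned compound; schedule: cells settled overnight, compound exposure 3 h at 37 °C, 5% CO2; detection: Caspase-Glo 3/7 luminescence, 1 h at room temperature; read-out: Caspase-3/7 activation, seen as rise in luminescence signal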

Caspase activation, inactive:
COc1ccc(S(=O)(=O)Nc2ccc3c(c2)C(=O)N([C@@H](C)CO)C[C@H](C)[C@H](CN(C)S(=O)(=O)c2c(C)noc2C)OCCCC[C@@H](C)O3)cc1 0.0111%
C[C@@H]1CCCCO[C@@H](CN(C)C(=O)NC2CCCCC2)[C@H](C)CN([C@H](C)CO)C(=O)c2cc(NC(=O)c3ccccc3)ccc2O1 0.223%
C[C@H]1CN([C@@H](C)CO)C(=O)c2cccc(NS(=O)(=O)c3ccc(Cl)cc3)c2O[C@@H]1CN(C)Cc1ccc(Oc2ccccc2)cc1 1%
C[C@H](CO)N1C[C@H](C)[C@H](CN(C)Cc2ccc(C(=O)O)cc2)Oc2ccc(NS(=O)(=O)c3cn(C)cn3)cc2CC1=O -0.00308%
C[C@@H]1CN([C@H](C)CO)C(=O)Cc2cc(NC(=O)c3ccncc3)ccc2O[C@H]1CN(C)S(=O)(=O)c1cccs1 0.361%
COc1ccc(CN(C)C[C@@H]2OCCCC[C@@H](C)Oc3ccc(NS(=O)(=O)c4ccc(C)cc4)cc3C(=O)N([C@@H](C)CO)C[C@H]2C)cc1 0.1%
Cc1noc(C)c1S(=O)(=O)Nc1ccc2c(c1)C(=O)N([C@H](C)CO)C[C@H](C)[C@H](CN(C)C(=O)NC1CCCCC1)OCCCC[C@H](C)O2 -1.41%
O=C(N/N=C/[C@H](O)[C@@H](O)[C@H](O)[C@H](O)CO)c1ccccc1O -0.678%
C[C@H]1CCCCO[C@H](CN(C)C(=O)Nc2ccc3c(c2)OCO3)[C@@H](C)CN([C@@H](C)CO)C(=O)c2cc(NC(=O)Nc3ccccc3)ccc2O1 0.0515%
C[C@H]1CN([C@@H](C)CO)C(=O)c2cccc(NC(=O)Nc3ccccc3)c2O[C@@H]1CN(C)C(=O)Nc1cccc2ccccc12 -0.864%
[N-]=[N+]=NC[C@H](Cc1ccccc1)NC(=O)Nc1ccccc1 -3.77% and 0.143%
COc1ccc(S(=O)(=O)Nc2ccc3c(c2)C(=O)N([C@H](C)CO)C[C@H](C)[C@@H](CN(C)Cc2ccccc2)OCCCC[C@@H](C)O3)cc1 0.258%
Cc1cccc(S(=O)(=O)N(C)C[C@H]2OCc3cnnn3CCCC(=O)N([C@@H](C)CO)C[C@H]2C)c1 -0.906%
COc1ccc(S(=O)(=O)Nc2ccc3c(c2)C(=O)N([C@@H](C)CO)C[C@@H](C)[C@H](CN(C)C(=O)Nc2ccc(C(F)(F)F)cc2)OCCCC[C@@H](C)O3)cc1 -0.653%
C[C@@H]1CCCCO[C@@H](CN(C)S(=O)(=O)c2ccccc2)[C@H](C)CN([C@H](C)CO)C(=O)c2cc(NC(=O)Nc3ccc4c(c3)OCO4)ccc2O1 -1.23%
